# Data reported in article PMC10150624 (Journal of Enzyme Inhibition and Medicinal Chemistry, 2023).
# Key:
# EGFR^L858R/T790M = EGFR^L858R/T790M (Homo sapiens, UniProt P00533, L858R/T790M); assay: EGFR kinase inhibition by ELISA, L858R/T790M; format: biochemical; details: EGFR^L858R/T790M versus EGFR^WT, kinase assay
# A549 cells [1] = assay: Wound healing; format: cell-based; details: 5 or 10 μM, 0, 24 and 48 h
# How it was run: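 Wound-healing format with A549 cells at 3.6 × 10^5/well, exposed to test compound and imaged at 0, 24 and 48 h. Cell migration into the wound was assessed by microscopy and photography.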
# A549 cells [2] = assay: AO/EB fluorescent staining, morphology of apoptotic cells; format: cell-based; details: A549 cells, 1, 5 or 10 μM, 48 h
# How it was run: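 A549 cells seeded in 6-well plates at 3.6 × 10^5/mL and grown 24 h, then exposed to test compound for a further 48 h; untreated A549 cells served as control. Cells were stained for a few min with AO/EB dual fluorescent solution, then viewed and photographed by forward fluorescence microscopy for apoptotic morphology.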
# H1975 cells [3] = assay: Apoptosis by flow cytometry, Annexin V/PI double staining; format: cell-based; details: H1975, 10 μM, 48 h; total apoptotic cells (Q2 + Q3)
# How it was run: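 H1975 cells in log growth seeded at 3 × 10^5/well, held 24 h at 37 °C, 5% CO2, then exposed to test compound at several concentrations for 48 h. Cells harvested by trypsin, PBS-washed, stained with Annexin V-APC for 30 min and then PI for 3 min at room temperature in the dark, diluted in saline and read at once by flow cytometry. Total apoptotic fraction taken as Q2 + Q3.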
# H1975 cells [4] = assay: Cell cycle progression by flow cytometry; format: cell-based; details: 24 h
# How it was run: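 H1975 cells seeded at 3 × 10^5/well and cultured 24 h, then treated with test compound (0.2, 1.0, 5 μM) for 24 h at 37 °C. Cells PBS-washed, fixed overnight in ice-cold 70% ethanol, washed again and stained with PI for 30 min at room temperature in the dark. DNA content analysed by flow cytometry to give the G2/M fraction against an untreated control.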
# Sequence of EGFR^L858R/T790M (P00533 25-1210 T790M/L858R): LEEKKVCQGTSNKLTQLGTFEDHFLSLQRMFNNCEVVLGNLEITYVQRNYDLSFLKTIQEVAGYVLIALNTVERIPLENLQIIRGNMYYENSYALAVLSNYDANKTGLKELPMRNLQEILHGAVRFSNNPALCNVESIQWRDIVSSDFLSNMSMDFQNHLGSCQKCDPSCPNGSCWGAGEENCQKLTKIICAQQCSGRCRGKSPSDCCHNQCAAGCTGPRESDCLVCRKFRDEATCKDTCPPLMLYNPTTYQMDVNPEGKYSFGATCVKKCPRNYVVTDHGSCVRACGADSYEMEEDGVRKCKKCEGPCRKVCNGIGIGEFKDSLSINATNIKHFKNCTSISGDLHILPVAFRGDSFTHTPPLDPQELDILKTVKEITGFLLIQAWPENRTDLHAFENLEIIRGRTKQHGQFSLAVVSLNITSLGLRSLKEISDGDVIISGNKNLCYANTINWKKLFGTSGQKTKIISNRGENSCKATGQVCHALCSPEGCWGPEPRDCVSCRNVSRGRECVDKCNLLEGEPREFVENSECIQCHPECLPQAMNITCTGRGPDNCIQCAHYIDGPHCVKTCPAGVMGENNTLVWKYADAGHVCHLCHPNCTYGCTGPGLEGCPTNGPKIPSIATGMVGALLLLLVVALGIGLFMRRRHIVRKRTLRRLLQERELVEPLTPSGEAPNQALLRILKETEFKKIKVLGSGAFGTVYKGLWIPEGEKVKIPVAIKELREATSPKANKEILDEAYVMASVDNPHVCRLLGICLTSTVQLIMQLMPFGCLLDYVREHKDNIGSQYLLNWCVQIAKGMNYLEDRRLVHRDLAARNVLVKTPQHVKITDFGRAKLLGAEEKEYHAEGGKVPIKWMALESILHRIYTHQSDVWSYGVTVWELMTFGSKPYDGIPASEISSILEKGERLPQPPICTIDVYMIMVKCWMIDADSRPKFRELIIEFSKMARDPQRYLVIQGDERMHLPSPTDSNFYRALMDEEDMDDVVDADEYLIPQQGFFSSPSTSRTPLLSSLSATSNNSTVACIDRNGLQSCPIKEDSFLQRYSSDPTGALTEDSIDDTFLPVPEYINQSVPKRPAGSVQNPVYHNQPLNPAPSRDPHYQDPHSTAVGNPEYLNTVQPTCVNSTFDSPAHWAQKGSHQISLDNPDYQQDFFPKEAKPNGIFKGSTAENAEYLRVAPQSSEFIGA
selectivity for EGFR^WT (EGFR^L858R/T790M),Structure (SMILES),wound healing (A549 cells [1]),"apoptosis induction, cell morphology (A549 cells [2])",apoptosis rate (H1975 cells [3]) [%],"percentage of G2/M-phase cells (H1975 cells [4]; H1975, 0.2 μM) [%]","percentage of G2/M-phase cells (H1975 cells [4]; H1975, 1.0 μM) [%]","percentage of G2/M-phase cells (H1975 cells [4]; H1975, 5 μM) [%]"
more than 16 fold,"C=C(Cl)C(=O)Nc1cc(Nc2nc(Nc3cnn(C)c3)c3sccc3n2)c(OC)cc1N(C)CCN(C)C [Compound B7, 2-chloro-N-(2-((2-(dimethylamino)ethyl)(methyl)amino)-4-methoxy-5-((4-((1-methyl-1H-pyrazol-4-yl)amino)thieno[3,2-d]pyrimidin-2-yl)amino)phenyl)acrylamide]",wound healing was slower in the treated group than that in the blank control group,induce apoptosis in A549 cells in a concentration-dependent manner,–,–,–,–
more than 76 fold,"C=C(Cl)C(=O)Nc1cc(Nc2nc(N3CCc4sccc4C3)c3sccc3n2)c(OC)cc1N(C)CCN(C)C [Compound B1, 2-chloro-N-(5-((4–(6,7-dihydrothieno[3,2-c]pyridin-5(4H)-yl)thieno[3,2-d]pyrimidin-2-yl)amino)-2-((2-(dimethylamino)ethyl)(methyl)amino)-4-methoxyphenyl)acrylamide]",wound healing was slower in the treated group than that in the blank control group,induce apoptosis in A549 cells in a concentration-dependent manner,22.1,24.41,27.68,31.47
